pIC50: −log10 of the molar value. In brackets after ≈: the same amount, converted by molar mass. Activity calls are given as the source filed them. The calls are words filed in the database; no cut-off is given here.
How the values were obtained:
[1] = system: MCF7; assay: Antiproliferative activity against human MCF7 cells incubated for 72 hrs by MTT assay; type: functional, cell-based; details: MCF7, 72 h
In short: (§1)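 MTT antiproliferation assay in MCF7 and SKBr3 breast cancer cells; IC50 determined.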

[2] = system: SK-BR-3; assay: Antiproliferative activity against human SKBR3 cells incubated for 72 hrs by MTT assay; type: functional, cell-based; details: SK-BR-3, 72 h; in short: as §1
[3] = Distribution coefficient, log D of the compound at pH 7.4; type: physicochemical; details: octanol/water
In short: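 Log D at pH 7.4 measured on a PULSE platform.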

[4] = Intrinsic aqueous solubility of the compound; type: physicochemical
In short: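 Intrinsic aqueous solubility determined on a Gemini Profiler instrument.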

[5] = Permeability coefficient of the compound at pH 7.4 by double-sink PAMPA; type: ADME; details: read-out: permeability
In short: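 Double-sink PAMPA at pH 7.4 on a PAMPA Explorer instrument; Pe reported as mean ± SD, n = 3.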

[6] = biological target: T1, Heat shock protein HSP90 (Homo sapiens) (UniProt P07900+P08238); assay: Inhibition of HSP90 C-terminal in human MCF7 cells assessed as reduction in Akt protein expression incubated for 24 hrs by Western blot method; type: cell-based
In short: (§2)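 MCF7 cells incubated 24 h with various concentrations, then client protein levels read by Western blot. β-Actin served as loading control. AT13387 (1.0 µM), an N-terminal Hsp90 inhibitor, was the positive control.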

[7] = biological target: T1, Heat shock protein HSP90 (Homo sapiens); assay: Inhibition of HSP90 C-terminal in human MCF7 cells assessed as reduction in ERK protein expression incubated for 24 hrs by Western blot method; type: cell-based; in short: as §2
[8] = biological target: T1, Heat shock protein HSP90 (Homo sapiens); assay: Inhibition of HSP90 C-terminal in human MCF7 cells assessed as reduction in CDK6 protein expression incubated for 24 hrs by Western blot method; type: cell-based; in short: as §2
[9] = system: MCF7; assay: Induction of heat shock response in human MCF7 cells assessed as effect on HSP90 protein expression at 1 to 10 uM incubated for 24 hrs by Western blot method; type: cell-based; details: mcf7, 24 h; in short: as §2
[10] = system: MCF7; assay: Induction of heat shock response in human MCF7 cells assessed as effect on HSP70 protein expression at 1 to 10 uM incubated for 24 hrs by Western blot method; type: cell-based; details: mcf7, 24 h; in short: as §2
[11] = system: MCF7; assay: Inhibition of cell migration in human MCF7 cells incubated for 24 hrs by wound healing assay; type: functional, cell-based
In short: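 Wound healing in MCF7 cells: the monolayer was scratched with a 200 µL sterile pipette tip, treated 24 h at various concentrations, then imaged.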

[12] = system: 4T1; assay: Antitumor activity against mouse 4T1 cells implanted in BALB/c mouse assessed as inhibition of tumor growth at 10 mg/kg/day, ip for 2 weeks measured every 2 days; type: functional; details: 4T1, ip, read-out: TGI
In short: (§3)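 BALB/c mice bearing 4T1 breast tumors were dosed ip daily for 2 weeks with vehicle, 10 or 30 mg/kg, starting once mean tumor volume reached 50 mm³. Tumor diameters were measured every two days; TGI derived.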

[13] = system: 4T1; assay: Antitumor activity against mouse 4T1 cells implanted in BALB/c mouse assessed as inhibition of tumor growth at 30 mg/kg/day, ip for 2 weeks measured every 2 days; type: functional; details: 4T1, ip, read-out: TGI; in short: as §3
[14] = system: 4T1; assay: Antitumor activity against mouse 4T1 cells implanted in BALB/c mouse assessed as inhibition of lung metastasis at 10 mg/kg/day, ip for 2 weeks measured every 2 days by H and E staining; type: functional, organism-based
In short: (§4)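 4T1 tumor-bearing BALB/c mice were dosed ip daily for 2 weeks with vehicle, 10 or 30 mg/kg, starting at mean tumor volume 50 mm³. Lung tissue was then examined for metastasis.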

[15] = system: 4T1; assay: Antitumor activity against mouse 4T1 cells implanted in BALB/c mouse assessed as inhibition of lung metastasis at 30 mg/kg/day, ip for 2 weeks measured every 2 days by H and E staining; type: functional, organism-based; in short: as §4
[16] = system: Mus musculus; assay: Toxicity in BALB/c mouse implanted with mouse 4T1 cells assessed as induction of body weight loss at 10 mg/kg/day, ip for 2 weeks measured every 2 days; type: organism-based; details: in vivo
In short: (§5)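 4T1 tumor-bearing BALB/c mice were given vehicle, 10 or 30 mg/kg ip daily for 2 weeks from mean tumor volume 50 mm³. Body weight was monitored during treatment.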

[17] = system: Mus musculus; assay: Toxicity in BALB/c mouse implanted with mouse 4T1 cells assessed as induction of body weight loss at 30 mg/kg/day, ip for 2 weeks measured every 2 days; type: organism-based; details: in vivo; in short: as §5
[18] = system: MCF7; assay: Induction of apoptosis in human MCF7 cells assessed as viable cells level at 2.5 uM incubated for 24 hrs by Annexin V-FITC and propidium iodide staining based flow cytometry (reference value: 93.37%); type: functional
[19] = system: MCF7; assay: Induction of apoptosis in human MCF7 cells assessed as early apoptotic cells level at 2.5 uM incubated for 24 hrs by Annexin V-FITC and propidium iodide staining based flow cytometry (reference value: 1.93%); type: functional
[20] = system: MCF7; assay: Induction of apoptosis in human MCF7 cells assessed as late apoptotic cells level at 2.5 uM incubated for 24 hrs by Annexin V-FITC and propidium iodide staining based flow cytometry (reference value: 4.19%); type: functional
[21] = system: MCF7; assay: Induction of apoptosis in human MCF7 cells assessed as necrotic cells level at 2.5 uM incubated for 24 hrs by Annexin V-FITC and propidium iodide staining based flow cytometry (reference value: 0.51%); type: functional
[22] = system: MCF7; assay: Induction of apoptosis in human MCF7 cells assessed as viable cells level at 5 uM incubated for 24 hrs by Annexin V-FITC and propidium iodide staining based flow cytometry (reference value: 93.37%); type: functional
[23] = system: MCF7; assay: Induction of apoptosis in human MCF7 cells assessed as early apoptotic cells level at 5 uM incubated for 24 hrs by Annexin V-FITC and propidium iodide staining based flow cytometry (reference value: 1.93%); type: functional
[24] = system: MCF7; assay: Induction of apoptosis in human MCF7 cells assessed as late apoptotic cells level at 5 uM incubated for 24 hrs by Annexin V-FITC and propidium iodide staining based flow cytometry (reference value: 4.19%); type: functional
[25] = system: MCF7; assay: Induction of apoptosis in human MCF7 cells assessed as necrotic cells level at 5 uM incubated for 24 hrs by Annexin V-FITC and propidium iodide staining based flow cytometry (reference value: 0.51%); type: functional
[26] = system: MCF7; assay: Induction of apoptosis in human MCF7 cells assessed as viable cells level at 10 uM incubated for 24 hrs by Annexin V-FITC and propidium iodide staining based flow cytometry (reference value: 93.37%); type: functional
[27] = system: MCF7; assay: Induction of apoptosis in human MCF7 cells assessed as early apoptotic cells level at 10 uM incubated for 24 hrs by Annexin V-FITC and propidium iodide staining based flow cytometry (reference value: 1.93%); type: functional
[28] = system: MCF7; assay: Induction of apoptosis in human MCF7 cells assessed as late apoptotic cells level at 10 uM incubated for 24 hrs by Annexin V-FITC and propidium iodide staining based flow cytometry (reference value: 4.19%); type: functional
[29] = system: MCF7; assay: Induction of apoptosis in human MCF7 cells assessed as necrotic cells level at 10 uM incubated for 24 hrs by Annexin V-FITC and propidium iodide staining based flow cytometry (reference value: 0.51%); type: functional

pIC50 [1]: 5.92
pIC50 [2]: 5.74
logD [3]: 2.72
solubility [4]: 70.8 µg/mL (≈ 155 µM)
Papp [5]: 47.3 ×10⁻⁶ cm/s
inhibition [6]: Dose-dependent effect
inhibition [7]: Dose-dependent effect
inhibition [8]: Dose-dependent effect
Structure (SMILES): Cc1cc(NCCN2CCCCC2)nc2ccc(NC(=O)c3ccc(Cl)c(Cl)c3)cc12
Activity [9]: Non-Toxic
Activity [10]: Non-Toxic
inhibition [11]: Dose-dependent effect
inhibition in vivo at 10 mg/kg/day [12]: 26%
inhibition in vivo at 30 mg/kg/day [13]: 47%
inhibition [14]: Active
inhibition [15]: Active
Activity [16]: Non-Toxic
Activity [17]: Non-Toxic
Activity [18]: 93.3%
Activity [19]: 1.57%
Activity [20]: 4.33%
Activity [21]: 0.8%
Activity [22]: 78.86%
Activity [23]: 5.21%
Activity [24]: 12.8%
Activity [25]: 3.13%
Activity [26]: 42.69%
Activity [27]: 20.22%
Activity [28]: 31.59%
Activity [29]: 5.5%

Reference: ChEMBL document CHEMBL4130484, “Identification and optimization of novel 6-acylamino-2-aminoquinolines as potent Hsp90 C-terminal inhibitors” (Eur J Med Chem, 2017)
